Experimental data as given in ChEMBL document CHEMBL2177013, “Synthesis and biological evaluation of tylophorine-derived dibenzoquinolines as orally active agents: exploration of the role of tylophorine e ring on biological activity” (J Med Chem, 2012).

Columns and labels:
MCF7 = assay: Growth inhibition of human MCF7 cells; format: functional
Method in brief: (§1)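 Cells seeded per well: NUGC-3 4500, HONE-1 6000, MCF-7 6500, NCI-H460 2500, HepG2 10000, A549 5000; A549 grown in RPMI 1640 with 2 g/L NaHCO₃, 2 mM L-glutamine and 10% FBS. GI₅₀ = concentration giving 50% growth inhibition, mean of at least three experiments each in duplicate. Paclitaxel served as positive control.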

NUGC-3 = assay: Growth inhibition of human NUGC3 cells; format: functional; method in brief: as §1
NCI-H460 = assay: Growth inhibition of human NCI-H460 cells; format: functional; method in brief: as §1
[1] = test system: Transmissible gastroenteritis virus; assay: Antiviral activity against Transmissible gastroenteritis virus infected in ST cells pre-treated 2 hrs before virus infection measured 6 hrs post virus infection by immunofluorescent assay; format: functional, organism-based; details: Alphacoronavirus 1, ST
Method in brief: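 ST cells, with or without 2 h compound pretreatment (10 concentrations), infected with TGEV at MOI 10. Immunofluorescence with anti-spike and anti-nucleocapsid antibodies at 6 hpi. EC50 from dose–response curves, mean of at least three experiments, each in duplicate.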

HepG2 = assay: Growth inhibition of human HepG2 cells; format: functional; method in brief: as §1
A549 = assay: Growth inhibition of human A549 cells; format: functional; method in brief: as §1
[2] = Growth inhibition of human HONE1 cells; format: functional; method in brief: as §1
RAW264.7 = assay: Antiinflammatory activity in mouse RAW264.7 cells assessed as inhibition of LPS-induced nitric oxide production incubated for 18 hrs by nitrate/nitrite assay; format: functional, cell-based; details: RAW264.7, 18 h
Method in brief: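 RAW264.7 seeded 65000 cells/well, cultured 24 h, then medium replaced with complete medium containing IFNγ (20 ng/mL)/LPS (5 μg/mL) plus compound at various concentrations for 18 h; nitric oxide measured by Nitrate/Nitrite kit. EC50 as mean of at least three experiments, each in duplicate.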

[3] = Cytotoxicity against mouse RAW264.7 cells; format: cell-based
Method in brief: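 RAW264.7 cells stimulated with LPS/IFNγ and compound-treated in parallel with the NO assay; CC50 taken as concentration giving 50% inhibition of cell growth. Mean of at least three experiments, each in duplicate.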

Compound | GI50 (MCF7) | GI50 (NUGC-3) | GI50 (NCI-H460) | EC50 [1] | GI50 (HepG2) | GI50 (A549) | GI50 [2] | EC50 (RAW264.7) | CC50 [3]
COc1cc2c3c(c4cc(OC)c(OC)c(OC)c4c2cc1OC)CCN(C(C)C)C3 | 720 nM | 640 nM | 570 nM | 780 nM | 1610 nM | 760 nM | 1120 nM |  | 
COc1cc2c3c(c4cc(OC)c(OC)cc4c2cc1OC)CN(CCCO)CC3 | 7140 nM | 6630 nM | 9410 nM | 19300 nM | 16900 nM | 5470 nM | 16600 nM |  | 
CCCN1CCc2c(c3cc(OC)ccc3c3c(OC)c(OC)ccc23)C1 | 4110 nM | 3720 nM | 3760 nM | 2630 nM | 6290 nM | 3670 nM | 4750 nM |  | 
CCCCCN1CCc2c(c3cc(OC)c(OC)cc3c3cc(OC)c(OC)cc23)C1 | 9510 nM | 7670 nM | 6110 nM | 6530 nM | 8050 nM |  | 6200 nM |  | 
CCCN1CCc2c(c3cc(OC)c(OC)cc3c3c(OC)c(OC)c(OC)cc23)C1 | 620 nM | 540 nM | 490 nM | 770 nM | 860 nM | 790 nM | 960 nM |  | 
CCCN1Cc2c(c3ccc(OC)cc3c3cc(OC)c(OC)cc23)C(O)C1 (centres undefined) | 110 nM | 110 nM | 50 nM | 120 nM | 110 nM | 50 nM | 140 nM |  | 
CCCN1CCc2c(c3cc(OC)ccc3c3cc(OC)c(OC)cc23)C1 | 3750 nM | 4630 nM | 3820 nM | 8910 nM | 4480 nM | 4640 nM | 5560 nM |  | 
CCN1CCc2c(c3cc(OC)ccc3c3cc(OC)c(OC)cc23)C1 | 3120 nM | 3480 nM | 3390 nM | 14200 nM | 4010 nM | 4380 nM | 4870 nM |  | 
CC(=O)O[C@H]1C(=O)[C@@]2(C)[C@H]([C@H](OC(=O)c3ccccc3)[C@]3(O)C[C@H](OC(=O)[C@H](O)[C@@H](NC(=O)c4ccccc4)c4ccccc4)C(C)=C1C3(C)C)[C@]1(OC(C)=O)CO[C@@H]1C[C@@H]2O [PACLITAXEL] | 30 nM | 20 nM | 30 nM |  | 180 nM | 60 nM | 20 nM |  | 
CCCCN1CCc2c(c3cc(OC)c(OC)cc3c3cc(OC)ccc23)C1 | 4730 nM | 3990 nM | 3510 nM | 5600 nM | 4040 nM | 2390 nM | 4770 nM |  | 
COc1cc2c3c(c4cc(OC)c(OC)cc4c2cc1OC)CN(CCCOC1CCCCO1)CC3 (centres undefined) | 9800 nM | 8220 nM | 7490 nM | 30800 nM | 14000 nM | 3780 nM | 9650 nM |  | 
CCCN1Cc2c(c3cc(OC)c(OC)cc3c3cc(OC)c(OC)cc23)C(O)C1 (centres undefined) | 1020 nM | 730 nM | 1080 nM | 670 nM | 1680 nM | 1190 nM | 1740 nM | 2200 nM | > 4000 nM
COc1cc2c3c(c4cc(OC)c(OC)cc4c2cc1OC)CN(CC1OCCO1)CC3 | 22400 nM | 19100 nM | 18500 nM | > 50000 nM | 41000 nM | 31500 nM | 22100 nM |  | 
CCN1CCc2c(c3cc(OC)c(OC)cc3c3c(OC)c(OC)c(OC)cc23)C1 | 1180 nM | 1700 nM | 870 nM | 1140 nM | 2500 nM | 1410 nM | 1990 nM |  | 
COc1cc2c3c(c4cc(OC)c(OC)cc4c2cc1OC)CN(CC(C)C)CC3 | 910 nM | 1040 nM | 870 nM | 1360 nM | 1810 nM | 1320 nM | 1720 nM |  | 
COc1cc2c3c(c4cc(OC)c(OC)cc4c2cc1OC)CN(CCCN)CC3 | 15300 nM | 10300 nM | 11700 nM | 23400 nM | 36900 nM | 6040 nM | 21100 nM |  | 
COc1cc2c3c(c4cc(OC)c(OC)cc4c2cc1OC)C(O)CN(C(C)C)C3 (centres undefined) | 1210 nM | 870 nM | 1070 nM | 2740 nM | 1860 nM | 1230 nM | 1710 nM | 2050 nM | > 4000 nM
CCCN1CCc2c(c3cc(OC)c(OC)cc3c3cc(OC)ccc23)C1 | 420 nM | 430 nM | 260 nM | 680 nM | 480 nM | 470 nM | 770 nM |  | 
COc1cc2c3c(c4cc(OC)c(OC)cc4c2cc1OC)CN(CCCNC(=O)OC(C)(C)C)CC3 | 3350 nM | 3400 nM | 2890 nM | 1030 nM | 4150 nM | 3550 nM | 4520 nM |  | 
CCCN1CCc2c(c3ccc(OC)cc3c3cc(OC)c(OC)cc23)C1 | 2830 nM | 2940 nM | 2400 nM | 8680 nM | 3170 nM | 2950 nM | 3310 nM |  | 
COc1cc2c3c(c4cc(OC)c(OC)cc4c2cc1OC)CN(C1C=CCCC1)CC3 (centres undefined) | 2210 nM | 1880 nM | 2300 nM | 2990 nM | 3640 nM | 1920 nM | 2530 nM |  | 
CCC(C)N1CCc2c(c3cc(OC)c(OC)cc3c3cc(OC)c(OC)cc23)C1 (centres undefined) | 400 nM | 440 nM | 450 nM | 730 nM | 510 nM | 530 nM | 1150 nM |  | 
CCCCN1CCc2c(c3cc(OC)c(OC)cc3c3c(OC)c(OC)c(OC)cc23)C1 | 3190 nM | 2540 nM | 2680 nM | 2920 nM | 5010 nM | 3010 nM | 4060 nM |  | 
CCCN1Cc2c(c3cc(OC)c(OC)c(OC)c3c3cc(OC)c(OC)cc23)C(O)C1 (centres undefined) | 590 nM | 490 nM | 590 nM | 660 nM | 830 nM | 820 nM | 820 nM |  | 
CCCCN1Cc2c(c3ccc(OC)cc3c3cc(OC)c(OC)cc23)C(O)C1 (centres undefined) | 2330 nM | 1860 nM | 1480 nM | 2920 nM | 1850 nM | 1320 nM | 3000 nM |  | 
COc1cc2c3c(c4cc(OC)c(OC)cc4c2cc1OC)CN(CCC1OCCO1)CC3 | 4600 nM | 4950 nM | 4150 nM | 31900 nM | 6490 nM | 4820 nM | 6130 nM |  | 
